ChEMBL document CHEMBL1777707, “Structure-based design, synthesis, and nonalcoholic steatohepatitis (NASH)-preventive effect of phenylpropanoic acid peroxisome proliferator-activated receptor (PPAR) α-selective agonists” (Bioorg Med Chem, 2011)
pEC50: −log10 of the molar value. Active and inactive are the calls of the source. The rule behind the calls is not given here.

Assays:
[1] = target: T1, Peroxisome proliferator-activated receptor alpha (Homo sapiens, UniProt Q07869); assay: Agonist activity at Gal4-fussed PPARalpha expressed in human HEK293 cells by reporter gene assay; format: functional, cell-based
T1 sequence (Q07869 whole entry): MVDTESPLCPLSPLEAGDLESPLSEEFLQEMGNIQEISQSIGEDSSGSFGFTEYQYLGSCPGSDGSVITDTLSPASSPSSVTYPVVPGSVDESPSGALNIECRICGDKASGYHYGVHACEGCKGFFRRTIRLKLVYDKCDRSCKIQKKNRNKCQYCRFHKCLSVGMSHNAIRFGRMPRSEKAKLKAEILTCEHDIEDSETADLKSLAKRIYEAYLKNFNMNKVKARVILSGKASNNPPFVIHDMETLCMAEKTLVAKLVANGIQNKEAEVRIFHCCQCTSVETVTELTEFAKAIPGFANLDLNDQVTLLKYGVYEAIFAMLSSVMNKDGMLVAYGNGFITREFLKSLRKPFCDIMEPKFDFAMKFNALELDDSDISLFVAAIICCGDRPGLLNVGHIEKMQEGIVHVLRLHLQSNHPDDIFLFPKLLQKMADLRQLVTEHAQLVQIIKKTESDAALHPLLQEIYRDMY
Summary of the method: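 Transient transfection of HEK-293 cells with PPAR-GAL4 chimeric receptor plus reporter. EC50 is the molar concentration giving 50% of maximal reporter activity; racemates tested as such.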

[2] = target: T2, Peroxisome proliferator-activated receptor delta (Homo sapiens, UniProt Q03181); assay: Agonist activity at Gal4-fussed PPARdelta expressed in human HEK293 cells by reporter gene assay; format: functional, cell-based
T2 sequence (Q03181 whole entry): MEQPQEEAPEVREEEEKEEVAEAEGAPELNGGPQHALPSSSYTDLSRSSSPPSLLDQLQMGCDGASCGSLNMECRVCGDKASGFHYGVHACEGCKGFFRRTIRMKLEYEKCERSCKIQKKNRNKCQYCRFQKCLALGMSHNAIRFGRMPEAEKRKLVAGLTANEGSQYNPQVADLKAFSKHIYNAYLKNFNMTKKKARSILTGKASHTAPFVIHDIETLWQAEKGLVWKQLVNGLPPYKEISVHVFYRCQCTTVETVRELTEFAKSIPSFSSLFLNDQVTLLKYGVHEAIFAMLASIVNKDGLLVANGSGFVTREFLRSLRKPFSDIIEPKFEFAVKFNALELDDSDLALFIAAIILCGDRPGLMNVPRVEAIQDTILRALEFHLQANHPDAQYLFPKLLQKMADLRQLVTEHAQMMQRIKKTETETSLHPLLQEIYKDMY

[3] = target: T3, Peroxisome proliferator-activated receptor gamma (Homo sapiens, UniProt P37231); assay: Agonist activity at Gal4-fussed PPARgamma expressed in human HEK293 cells by reporter gene assay; format: functional, cell-based
T3 sequence (P37231 whole entry): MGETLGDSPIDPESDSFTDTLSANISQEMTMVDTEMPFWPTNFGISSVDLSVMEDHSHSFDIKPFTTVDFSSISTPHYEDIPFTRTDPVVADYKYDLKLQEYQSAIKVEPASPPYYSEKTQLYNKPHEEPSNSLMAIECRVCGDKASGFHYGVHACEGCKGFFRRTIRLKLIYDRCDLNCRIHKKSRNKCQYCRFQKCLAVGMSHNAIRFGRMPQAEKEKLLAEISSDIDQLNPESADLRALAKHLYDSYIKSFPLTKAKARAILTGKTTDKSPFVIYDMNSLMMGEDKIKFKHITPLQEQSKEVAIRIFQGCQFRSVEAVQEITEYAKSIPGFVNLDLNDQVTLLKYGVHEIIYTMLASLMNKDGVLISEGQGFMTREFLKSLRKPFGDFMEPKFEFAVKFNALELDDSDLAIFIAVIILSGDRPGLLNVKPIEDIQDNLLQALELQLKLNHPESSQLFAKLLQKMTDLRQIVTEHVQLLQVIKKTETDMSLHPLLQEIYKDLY

[4] = Selectivity ratio EC50 for Gal4-fussed PPARdelta to EC50 for Gal4-fussed PPARalpha
[5] = test system: Rattus norvegicus; assay: Protection against nonalcoholic steatohepatitis progression in 4 weeks choline deficient high-fat diet fed methemoglobinemic Wistar rat assessed as prevention of liver atrophy formation at 1 mg/kg/day, ip administered for 6 weeks by hematoxylin and eosin staining in presence of 40 mg/kg/day, ip of sodium nitrite; format: functional, organism-based
Summary of the method: (§1)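 Rats fed CDHF diet from 6 weeks of age for 4 weeks, then kept on CDHF over a 6-week period with daily ip NaNO2 40 mg/kg to cause methemoglobinemia; treated group also got compound 1 mg/kg/day. Controls were normal chow, CDHF alone and NASH. Housed singly, 12-h light-dark cycle, food and water ad libitum. Endpoints taken at study end.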

[6] = test system: Rattus norvegicus; assay: Protection against nonalcoholic steatohepatitis progression in 4 weeks choline deficient high-fat diet fed methemoglobinemic Wistar rat assessed as prevention of nodule formation in liver at 1 mg/kg/day, ip administered for 6 weeks by hematoxylin and eosin staining in presence of 40 mg/kg/day, ip of sodium nitrite; format: functional, organism-based; summary of the method: as §1
[7] = test system: Rattus norvegicus; assay: Protection against nonalcoholic steatohepatitis progression in 4 weeks choline deficient high-fat diet fed methemoglobinemic Wistar rat assessed as effect on features of fatty liver at 1 mg/kg/day, ip administered for 6 weeks by hematoxylin and eosin staining in presence of 40 mg/kg/day, ip of sodium nitrite; format: functional, organism-based; summary of the method: as §1
[8] = test system: Rattus norvegicus; assay: Protection against nonalcoholic steatohepatitis progression in 4 weeks choline deficient high-fat diet fed methemoglobinemic Wistar rat assessed as prevention of liver fibrosis at 1 mg/kg/day, ip administered for 6 weeks by Masson Trichrome staining in presence of 40 mg/kg/day, ip of sodium nitrite; format: functional, organism-based; summary of the method: as §1
[9] = test system: Rattus norvegicus; assay: Protection against nonalcoholic steatohepatitis progression in 4 weeks choline deficient high-fat diet fed methemoglobinemic Wistar rat assessed as prevention of liver necrosis at 1 mg/kg/day, ip administered for 6 weeks by Masson Trichrome staining in presence of 40 mg/kg/day, ip of sodium nitrite; format: functional, organism-based; summary of the method: as §1
[10] = test system: Rattus norvegicus; assay: Protection against nonalcoholic steatohepatitis progression in 4 weeks choline deficient high-fat diet fed methemoglobinemic Wistar rat assessed as increase of aspartate amino transferase level at 1 mg/kg/day, ip administered for 6 weeks in presence of 40 mg/kg/day, ip of sodium nitrite; format: functional, organism-based; summary of the method: as §1
[11] = test system: Rattus norvegicus; assay: Protection against nonalcoholic steatohepatitis progression in 4 weeks choline deficient high-fat diet fed methemoglobinemic Wistar rat assessed as increase of alanine transaminase level at 1 mg/kg/day, ip administered for 6 weeks in presence of 40 mg/kg/day, ip of sodium nitrite; format: functional, organism-based; summary of the method: as §1
[12] = test system: Rattus norvegicus; assay: Protection against nonalcoholic steatohepatitis progression in 4 weeks choline deficient high-fat diet fed methemoglobinemic Wistar rat assessed as increase of alkaline phosphatase level at 1 mg/kg/day, ip administered for 6 weeks in presence of 40 mg/kg/day, ip of sodium nitrite; format: functional, organism-based; summary of the method: as §1
[13] = test system: Rattus norvegicus; assay: Protection against nonalcoholic steatohepatitis progression in 4 weeks choline deficient high-fat diet fed methemoglobinemic Wistar rat assessed as increase of liver function at 1 mg/kg/day, ip administered for 6 weeks in presence of 40 mg/kg/day, ip of sodium nitrite; format: functional, organism-based; summary of the method: as §1

Row | Structure (SMILES) | pEC50 [1] | pEC50 [2] | pEC50 [3] | also measured
1 | CC[C@@H](Cc1ccc(OC)c(CNC(=O)c2ccc(Oc3ccc(F)cc3)cc2)c1)C(=O)O | 8.30 | 6.52 | 6.04 | Ratio EC50 [4]: 25; Activity [5]: Active; Activity [6]: Active; Activity [7]: inactive; Activity [8]: Active; Activity [9]: Active; Activity [10]: Active; Activity [11]: Active; Activity [12]: Active; Activity [13]: Active
2 | CC[C@@H](Cc1ccc(OC)c(CNC(=O)c2ccc(Oc3ccc(Cl)cc3)cc2)c1)C(=O)O | 7.82 | 6.24 | 6.08 | 
3 | CC[C@@H](Cc1ccc(OC)c(CNC(=O)c2ccc(Oc3ccc(Br)cc3)cc2)c1)C(=O)O | 7.54 | 6.10 | 6.00 | 
4 | CCC(Cc1ccc(OC)c(CNC(=O)c2ccc(Oc3ccccc3)cc2)c1)C(=O)O (racemic) | 8.06 | 6.92 | 6.09 | 
5 | CCC(Cc1ccc(OC)c(CNC(=O)c2ccc(OC(F)(F)F)cc2)c1)C(=O)O (racemic) | 7.92 | 6.96 | 5.36 | 
6 | CCC(Cc1ccc(OC)c(CNC(=O)c2cccc(Oc3ccccc3)c2)c1)C(=O)O (racemic) | 7.39 | 5.32 | 5.34 | 
7 | CCC(Cc1ccc(OC)c(CNC(=O)c2ccccc2Oc2ccccc2)c1)C(=O)O (racemic) | 5.44 | < 5.00 | < 5.00 | 
8 | CCC(Cc1ccc(OC)c(CNC(=O)c2cccc(-c3ccccc3)c2)c1)C(=O)O (racemic) | 7.13 | 5.39 | 6.15 | 
9 | CCC(Cc1ccc(OC)c(CNC(=O)c2ccccc2-c2ccccc2)c1)C(=O)O (racemic) | 5.44 | < 5.00 | < 5.00 | 
10 | CCC(Cc1ccc(OC)c(CNC(=O)c2ccc(OCc3ccccc3)cc2)c1)C(=O)O (racemic) | 7.28 | 5.85 | 6.34 | 
11 | CCC(Cc1ccc(OC)c(CNC(=O)c2ccc(OCCc3ccccc3)cc2)c1)C(=O)O (racemic) | 7.22 | 5.85 | 6.11 | 
12 | CCC(Cc1ccc(OC)c(CNC(=O)c2ccc(C)cc2)c1)C(=O)O (racemic) |  | 6.44 | 5.02 | 
13 | CCC(Cc1ccc(OC)c(CNC(=O)c2ccccc2)c1)C(=O)O (racemic) |  |  | < 5.00 | 
14 | CCC(Cc1ccc(OC)c(CNC(=O)c2ccc(-c3ccccc3)cc2)c1)C(=O)O (racemic) | 8.12 |  | 6.47 | 
